Inconclusive results are not listed. Activity calls are given as the source filed them.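 Rule for the calls, unless noted: active = growth inhibition above 25% in both replicates, a cutoff set 3 SD above the mean; inconclusive = above 25% in only one replicate; inactive = the rest.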
Assays:
[1] = OD615 S. cerevisiae growth inhibition, permissive medium, pilot counter-assay, permissive growth control for S. cerevisiae lifespan shortening project (AID 705); details: OD615, 24 h, at 10 µM, active compounds read high
Summary of the method: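 Test system: Saccharomyces cerevisiae strain carrying genetically modified DeaD replicative-lifespan system; buffer or medium: SC raffinose/galactose permissive medium; dosing: one dose 10 µM, DMSO 0.25% final; times: 24 h exposure, 30 °C; measured by: OD at 615 nm; read-out basis: growth inhibition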

[2] = Restrictive medium S. cerevisiae growth inhibition, OD615, pilot screen of yeast lifespan reduction project, restrictive growth control (AID 706;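 active = growth inhibition above a set limit, 3 SD over mean compound inhibition, in both replicates, cut at about 43% in these data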;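 note: modified DeaD lifespan yeast strain shifted to restrictive glucose medium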); details: OD615, 48 h, at 10 µM, active compounds read high
Summary of the method: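 material = engineered S. cerevisiae DeaD strain | buffer or medium = glucose-based CSMM-D restrictive medium | dosing = one concentration, 10 µM final, 0.25% DMSO | schedule = 4 h pre-growth plus 48 h compound exposure, 30 °C | detection = OD615 absorbance reading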

[3] = viability gain of MRP-1-high H69AR cells under doxorubicin, pilot screen, MRP-1 activator project, CellTiter-Glo, duplicate (AID 807;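 active = viability increase at or above a cutoff of the median across tested compounds plus 3 SD, cut at about 8.5% in these data, passing the limit was not always enough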;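 note: compound pretreatment 18-22 h then 72 h combined with doxorubicin; 0% = doxorubicin alone and 100% = vehicle without doxorubicin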); details: H69AR viability with doxorubicin, CellTiter-Glo luminescence; at 10 µM; active compounds read high
[4] = growth suppression of beta-catenin knockout HCT116, pilot screen, human colon tumor cells (AID 823;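 active = cell viability at or below a set limit in both duplicate runs, the limit being the all-compound median minus 4 SD, cut at about 23% in these data, passing the limit was not always enough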;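 note: 0% = wells killed by 20 µM Hyamine and 100% = untreated DMSO cell wells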); details: CellTiter-Glo, 60 h, at 10 µM, active compounds read low
[5] = growth suppression of PTEN-deleted HCT116, pilot screen, cell-based, HCT116 clonal line, CellTiter-Glo (AID 824;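 active = viability at or below 27.92% in each of two runs, the all-compound median minus 4 SD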;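 note: 0% = 20 µM Hyamine control and 100% = vehicle cell control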); details: 60 h, at 10 µM, active compounds read low
[6] = inhibitors of the yeast RAM network, pilot screen, dse1pr::URA3 reporter, 5-FOA selection (AID 869;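 active = inhibition over a set limit, the all-compound mean plus 3 SD, in both replicate runs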;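 note: 0% = DMSO wells with no growth and 100% = 10 µM 1-NA-PP1 with full growth; RAM network block rescues cells from 5-FOA so hits raise OD615 growth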); details: S. cerevisiae dse1pr::URA3 5-FOA growth, OD615, 2 d; at 10 µM; active compounds read high; strain carries analog-sensitive mutant Cbk1 kinase
[7] = RAM signaling pathway blockade in yeast – S. cerevisiae, Pdr1DBD-CYC8 efflux-inhibited sensitized strain, primary screen (AID 1298;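 active = RAM network inhibition above 8.4% in each of two replicates, 3 SD over the compound average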;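 note: 0% = DMSO untreated cells without growth and 100% = 10 µM 1-NA-PP1 full growth; higher means more yeast growth rescued from 5-FOA killing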); details: S. cerevisiae cbk1-as DSE1-URA3 strain, 5-FOA growth OD615, 2 d; at 50 µM; active compounds read high

CCn1c(SCC(=O)NCC2CCCO2)nc2c(c1=O)SC(C)C2 (configuration not stated)
inactive: growth inhibition [1] -2.03% | growth inhibition [2] -29.9% | viability increase [3] -1.87% | viability [4] 103% | viability [5] 98% | inhibition [6] 0.93% | RAM network inhibition [7] 2.66%

O=S(=O)(NC1c2cccc3cccc(c23)C1N1CCNCC1)c1ccccc1 (configuration not stated)
inactive: growth inhibition [1] -10.4% | growth inhibition [2] -14.2% | viability increase [3] -5.27% | viability [4] 68% | viability [5] 74.8% | inhibition [6] 1.62% | RAM network inhibition [7] 2.72%

Cc1ccc(C)c2[nH]c(=O)c(CCNC(=O)CC(C)C)cc12
inactive: growth inhibition [1] -2.83% | growth inhibition [2] -10.7% | viability increase [3] -1.74% | viability [4] 103% | viability [5] 108% | inhibition [6] 1.75% | RAM network inhibition [7] 8.88%

CCOc1cc(CN2CCSCC2)ccc1O
inactive: growth inhibition [1] -8.12% | growth inhibition [2] -9.94% | viability increase [3] 0.51% | viability [4] 97% | viability [5] 101% | inhibition [6] 0.825% | RAM network inhibition [7] 4.67%

CCCOc1ccc(N2C(=O)CC(N3CCN(c4ccccc4OC)CC3)C2=O)cc1 (configuration not stated)
inactive: growth inhibition [1] 0.31% | growth inhibition [2] -41.2% | viability increase [3] 0.03% | viability [4] 97.6% | viability [5] 90.8% | inhibition [6] 2.04% | RAM network inhibition [7] 5.49%

CCOC(=O)c1c(/N=C/N(C)C)sc(C(=O)OC)c1C
inactive: growth inhibition [1] -5.39% | growth inhibition [2] 3.21% | viability increase [3] -4.56% | viability [4] 91.1% | viability [5] 89.6% | inhibition [6] 0.78% | RAM network inhibition [7] 1.45%

CCOc1ccc(N(CC(=O)Nc2cccc(F)c2)S(=O)(=O)c2c(C)noc2C)cc1
inactive: growth inhibition [1] -3.51% | growth inhibition [2] -8.12% | viability increase [3] -5.24% | viability [4] 66.5% | viability [5] 56.2% | inhibition [6] 3.33% | RAM network inhibition [7] 5.5%

Cc1cccc(NC(=O)C2CCCN(S(=O)(=O)c3cccc4cccnc34)C2)c1 (configuration not stated)
inactive: growth inhibition [1] -13.1% | growth inhibition [2] -9.72% | viability increase [3] -1.92% | viability [4] 87.2% | viability [5] 74.6% | inhibition [6] 2.15% | RAM network inhibition [7] 3.91%

CC(=O)c1ccc(OCC(O)CN2CCCC(C)C2)cc1 (configuration not stated)
inactive: growth inhibition [1] 5.32% | growth inhibition [2] -4.29% | viability increase [3] -0.81% | viability [4] 99.3% | viability [5] 96.7% | inhibition [6] 1.98% | RAM network inhibition [7] 5.23%

O=C(Nc1cc(=O)c2ccccc2o1)N1CCOCC1
inactive: growth inhibition [1] 1.73% | growth inhibition [2] -7.41% | viability increase [3] -2.39% | viability [4] 103% | viability [5] 103% | inhibition [6] 2.6% | RAM network inhibition [7] 1.4%

COc1ccc(OC)c(C2=Nn3c(nnc3-c3ccncc3)SC2)c1
inactive: growth inhibition [1] 0.735% | growth inhibition [2] 11.2% | viability increase [3] -2.51% | viability [4] 78.1% | viability [5] 71.1% | inhibition [6] 0.84% | RAM network inhibition [7] 5.82%

C=CC1C(N2CCOCC2)C(C)(C)S1(=O)=O (configuration not stated)
inactive: growth inhibition [1] 4.78% | growth inhibition [2] 5.46% | viability increase [3] -1.46% | viability [4] 102% | viability [5] 101% | inhibition [6] 1.38% | RAM network inhibition [7] -0.28%

O=C1C2C(c3ccccc3)C=CC(c3ccccc3)C2C(=O)N1CCO (configuration not stated)
inactive: growth inhibition [1] -10.9% | growth inhibition [2] -8.43% | viability increase [3] -3.35% | viability [4] 94.7% | viability [5] 95.3% | inhibition [6] 0.33% | RAM network inhibition [7] 4.03%

Cc1ccc(NC(=O)C2C3C=CC4(CN(Cc5cccnc5)C(=O)C24)O3)cc1 (configuration not stated)
inactive: growth inhibition [1] 5.17% | growth inhibition [2] -7.85% | viability increase [3] -1.21% | viability [4] 74.4% | viability [5] 97.3% | inhibition [6] 0.77% | RAM network inhibition [7] 2.87%

CC1CCC(NC(=O)Cn2cc3c(n2)CCCC3)CC1 (configuration not stated)
inactive: growth inhibition [1] -4.87% | growth inhibition [2] -6.18% | viability increase [3] 1.57% | viability [4] 110% | viability [5] 103% | inhibition [6] -0.485% | RAM network inhibition [7] 0.23%

COc1ccc(NC(=O)c2cnc3ccccn3c2=O)cc1OC
inactive: growth inhibition [1] -5.08% | growth inhibition [2] 4.28% | viability increase [3] -0.04% | viability [4] 101% | viability [5] 91.3% | inhibition [6] 0.665% | RAM network inhibition [7] 1.96%

Cc1cccc(NC(=O)C2CCN(S(=O)(=O)c3cccc4cccnc34)CC2)c1
inactive: growth inhibition [1] 3.19% | growth inhibition [2] 11.8% | viability increase [3] -1.52% | viability [4] 88.2% | viability [5] 81.8% | inhibition [6] 3.88% | RAM network inhibition [7] 2.49%

O=C(CSc1nc2sc3c(c2c(=O)n1-c1ccccc1)CCCC3)NCc1ccco1
inactive: growth inhibition [1] -7.07% | growth inhibition [2] -5.03% | viability increase [3] -7.21% | viability [4] 53.7% | viability [5] 53.8% | inhibition [6] 3.98% | RAM network inhibition [7] 6.12%

COc1ccc(C2C(C(=O)Nc3cccc(C)n3)c3ccccc3C(=O)N2C)cc1 (configuration not stated)
inactive: growth inhibition [1] -11.3% | growth inhibition [2] -6.23% | viability increase [3] -0.69% | viability [4] 101% | viability [5] 93.9% | inhibition [6] 1.39% | RAM network inhibition [7] 2.93%

Cc1cc(NC(=O)CSc2nc3c([nH]c4ccccc43)c(=O)n2-c2cccc(C(F)(F)F)c2)no1
inactive: growth inhibition [1] -8.72% | growth inhibition [2] -3.21% | viability increase [3] -4.01% | viability [4] 75.1% | viability [5] 66.7% | inhibition [6] 2.41% | RAM network inhibition [7] 1.08%

COCCNC(=O)c1cc2c(=O)n(C)c3ccccc3c2n1C
inactive: growth inhibition [1] -11.1% | growth inhibition [2] -7.54% | viability increase [3] -4.57% | viability [4] 84.4% | viability [5] 84.4% | inhibition [6] 2.69% | RAM network inhibition [7] 0.36%

COC(=O)C(C)Sc1nnc(Cc2cc(=O)[nH]c(=O)[nH]2)n1-c1ccc(OC)cc1 (configuration not stated)
inactive: growth inhibition [1] 8.07% | growth inhibition [2] 4.31% | viability increase [3] 0.81% | viability [4] 106% | viability [5] 101% | inhibition [6] 1.41% | RAM network inhibition [7] 2.47%

COc1ccc(C2C3=C(CCCC3=O)Nc3nc(SCc4ccc(C(=O)O)cc4)nn32)cc1OC (configuration not stated)
inactive: growth inhibition [1] -7.69% | growth inhibition [2] -1.59% | viability increase [3] -0.88% | viability [4] 92.8% | viability [5] 95.3% | inhibition [6] 3.18% | RAM network inhibition [7] 3.48%

O=C(NC1CCCCCC1)c1nnc(Cc2ccc(Cl)cc2)o1
inactive: growth inhibition [1] -12.1% | growth inhibition [2] 0.195% | viability increase [3] 2.9% | viability [4] 95.2% | viability [5] 94.5% | inhibition [6] 1.31% | RAM network inhibition [7] 2.19%

CCOC(=O)/C=C/S(=O)(=O)c1ccc(NC(C)=O)cc1
inactive: growth inhibition [1] -24.4% | growth inhibition [2] -13.2% | viability increase [3] -7.51% | viability [4] 82.4% | viability [5] 93.5% | inhibition [6] 0.03% | RAM network inhibition [7] 5.29%

COc1cccc(C(=O)NC2CC3CCCC(C2)N3CC(=O)Nc2ccc(N(C)C)cc2)c1 (configuration not stated)
inactive: growth inhibition [1] -14.1% | growth inhibition [2] -14.7% | viability increase [3] -0.9% | viability [4] 85.4% | viability [5] 87.8% | inhibition [6] 0.955% | RAM network inhibition [7] 1.97%

Cc1ccccc1N(CC(=O)NCCSCc1ccco1)S(C)(=O)=O
inactive: growth inhibition [1] -4.43% | growth inhibition [2] -7.72% | viability increase [3] -3.94% | viability [4] 93.1% | viability [5] 95.5% | inhibition [6] -0.58% | RAM network inhibition [7] 7.43%

CN1CCN(S(=O)(=O)c2ccc(NC(=O)c3cccc(S(=O)(=O)N4CCCC4)c3)cc2)CC1
inactive: growth inhibition [1] -5.16% | growth inhibition [2] -5.09% | viability increase [3] -3.98% | viability [4] 89.2% | viability [5] 97.2% | inhibition [6] 2% | RAM network inhibition [7] 9.3%

Cc1ccc(N2C(=O)C(Cl)=C(NCCO)C2=O)c(C)c1
inactive: growth inhibition [1] -4.71% | growth inhibition [2] -2.88% | viability increase [3] -2.47% | viability [4] 105% | viability [5] 100% | inhibition [6] 2.02% | RAM network inhibition [7] 8.82%

CNC(=O)CN1C(=O)c2ccccc2S1(=O)=O
inactive: growth inhibition [1] -5.12% | growth inhibition [2] 1.27% | viability increase [3] -0.6% | viability [4] 101% | viability [5] 98.9% | inhibition [6] 2.51% | RAM network inhibition [7] 2.32%

CSc1nc2ccc(NS(=O)(=O)c3ccc4c(c3)OCCO4)cc2s1
inactive: growth inhibition [1] 0.175% | growth inhibition [2] 0.53% | viability increase [3] 0.31% | viability [4] 90.8% | viability [5] 88.4% | inhibition [6] 0.865% | RAM network inhibition [7] 5.46%

COC(=O)C1C(O)=C(C=NCC(C)N=CC2=C(O)C(C(=O)OC)C(C)(C)CC2=O)C(=O)CC1(C)C (configuration not stated)
inactive: growth inhibition [1] -4.88% | growth inhibition [2] -3.87% | viability increase [3] -0.55% | viability [4] 92.4% | viability [5] 93.7% | inhibition [6] 2.5% | RAM network inhibition [7] 0.9%

COc1ccccc1CNC(=O)Cn1cc2c(n1)CCCC2
active: viability increase [3] 13.7%
inactive: growth inhibition [1] -6.06% | growth inhibition [2] -7.73% | viability [4] 107% | viability [5] 101% | inhibition [6] 0.685% | RAM network inhibition [7] 3.05%

CC(=O)Nc1ccc(S(=O)(=O)NC2=NCN(CCOC(=O)c3ccccc3)CN2)cc1
inactive: growth inhibition [1] -3.64% | growth inhibition [2] 5.12% | viability increase [3] -1.37% | viability [4] 92.7% | viability [5] 93.6% | inhibition [6] 1.29% | RAM network inhibition [7] 1.02%

CCOCCCNC(=O)Cn1nc(-c2ccccc2)ccc1=O
inactive: growth inhibition [1] -19.8% | growth inhibition [2] -7.81% | viability increase [3] 1.86% | viability [4] 105% | viability [5] 91.7% | inhibition [6] 0.165% | RAM network inhibition [7] -0.58%

COC(=O)c1ccc(NC(=O)c2cccc(OC)c2)cc1
inactive: growth inhibition [1] -1.57% | growth inhibition [2] 7.93% | viability increase [3] 1.59% | viability [4] 69.9% | viability [5] 80.7% | inhibition [6] 0.875% | RAM network inhibition [7] 8.05%
